# Results published in publication PMC11406440 (Food and chemical toxicology : an international journal …, 2024).
# Experiments:
# [1] = system: ear pinna cells; assay: Skin; assay type: in vivo, B6C3F1 mice; details: 28 days; for Skin CD4+ frequency / Skin CD4+ number / Skin CD8+ frequency / Skin CD8+ number / Skin CD11b + DCs frequency / Skin CD11b + DCs number / Skin CD11b- DCs frequency / Skin CD11b- DCs number / Skin CD45+ frequency / Skin CD45+ number / Skin Cellularity / Skin Eosinophils frequency / Skin Eosinophils number / Skin NK frequency / Skin NK number / Skin Neutrophils frequency / Skin Neutrophils number: mean ± SE
# How it was run: (§1)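 Female B6C3F1 mice (5/group) received 25 μl/ear of acetone vehicle or 1.25, 2.5 or 5% w/v test compound on the dorsal surface of each ear, once daily for 28 days. They were euthanized about 24 h later. Single-cell suspensions were made from both auricular dLNs, half a spleen or one ear pinna. Cells were Fc-blocked (anti-CD16/32), stained with surface antibody cocktails and acquired on an LSR II, with FMO gating controls.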
# [2] = system: spleen cells; assay: Spleen immune phenotyping by flow cytometry; assay type: in vivo, B6C3F1 mice; details: 1.25% PFHxS, 28 days; mean ± SE
# How it was run: as §1
smiles,measurement,setting,value
"O=S(=O)(O)C(F)(F)C(F)(F)C(F)(F)C(F)(F)C(F)(F)C(F)(F)F [PFHxS, Perfluorohexane sulfonic acid]",Skin CD4+ frequency,[1]; 1.25% PFHxS,2.64 ± 0.25%
same,Skin CD4+ number,[1]; 1.25% PFHxS,2.31 ± 0.36 x 10^3
same,Skin CD8+ frequency,[1]; 1.25% PFHxS,0.36 ± 0.05%
same,Skin CD8+ number,[1]; 1.25% PFHxS,3.21 ± 0.60 x 10^2
same,Skin CD11b + DCs frequency,[1]; 1.25% PFHxS,0.64 ± 0.03%
same,Skin CD11b + DCs number,[1]; 1.25% PFHxS,5.17 ± 0.30 x 10^2
same,Skin CD11b- DCs frequency,[1]; 1.25% PFHxS,1.43 ± 0.18 %
same,Skin CD11b- DCs number,[1]; 1.25% PFHxS,12.30 ± 1.74 x 10^2
same,Skin CD45+ frequency,[1]; 1.25% PFHxS,8.29 ± 0.74%
same,Skin CD45+ number,[1]; 1.25% PFHxS,8.39 ± 0.66 x 10^4
same,Skin Cellularity,[1]; 1.25% PFHxS,9.56 ± 0.21 x 10^5
same,Skin Eosinophils frequency,[1]; 1.25% PFHxS,1.21 ± 0.20 %
same,Skin Eosinophils number,[1]; 1.25% PFHxS,1.00 ± 0.24 x 10^3
same,Skin NK frequency,[1]; 1.25% PFHxS,0.97 ± 0.11%
same,Skin NK number,[1]; 1.25% PFHxS,8.53 ± 1.49 x 10^2
same,Skin Neutrophils frequency,[1]; 1.25% PFHxS,0.23 ± 0.03%
same,Skin Neutrophils number,[1]; 1.25% PFHxS,1.79 ± 0.31 x 10^2
same,Skin CD4+ frequency,[1]; 2.5% PFHxS,3.34 ± 0.18 %
same,Skin CD4+ number,[1]; 2.5% PFHxS,2.10 ± 0.25 x 10^3
same,Skin CD8+ frequency,[1]; 2.5% PFHxS,0.41 ± 0.07 %
same,Skin CD8+ number,[1]; 2.5% PFHxS,2.52 ± 0.48 x 10^2
same,Skin CD11b + DCs frequency,[1]; 2.5% PFHxS,0.73 ± 0.08%
same,Skin CD11b + DCs number,[1]; 2.5% PFHxS,4.45 ± 0.48 x 10^2
same,Skin CD11b- DCs frequency,[1]; 2.5% PFHxS,1.23 ± 0.12 %
same,Skin CD11b- DCs number,[1]; 2.5% PFHxS,7.66 ± 1.11 x 10^2
same,Skin CD45+ frequency,[1]; 2.5% PFHxS,8.20 ± 0.74%
same,Skin CD45+ number,[1]; 2.5% PFHxS,6.35 ± 0.84 x 10^4
same,Skin Cellularity,[1]; 2.5% PFHxS,7.67 ± 0.62 x 10^5
same,Skin Eosinophils frequency,[1]; 2.5% PFHxS,1.75 ± 0.12%
same,Skin Eosinophils number,[1]; 2.5% PFHxS,1.10 ± 0.15 x 10^3
same,Skin NK frequency,[1]; 2.5% PFHxS,0.78 ± 0.07 %
same,Skin NK number,[1]; 2.5% PFHxS,4.86 ± 0.61 x 10^2
same,Skin Neutrophils frequency,[1]; 2.5% PFHxS,0.30 ± 0.05%
same,Skin Neutrophils number,[1]; 2.5% PFHxS,1.84 ± 0.33 x 10^2
same,Skin macrophage number,[1]; 5% PFHxS,increase
same,Skin CD4+ frequency,[1]; 5% PFHxS,4.51 ± 0.21 %
same,Skin CD4+ number,[1]; 5% PFHxS,5.82 ± 0.41 x 10^3
same,Skin CD8+ frequency,[1]; 5% PFHxS,0.73 ± 0.09 %
same,Skin CD8+ number,[1]; 5% PFHxS,9.37 ± 1.32 x 10^2
same,Skin CD11b + DCs frequency,[1]; 5% PFHxS,1.18 ± 0.05 %
same,Skin CD11b + DCs number,[1]; 5% PFHxS,15.10 ± 0.45 x 10^2
same,Skin CD11b- DCs frequency,[1]; 5% PFHxS,1.25 ± 0.08 %
same,Skin CD11b- DCs number,[1]; 5% PFHxS,16.10 ± 1.39 x 10^2
same,Skin CD45+ frequency,[1]; 5% PFHxS,13.48 ± 0.52 %
same,Skin Cellularity,[1]; 5% PFHxS,9.56 ± 0.31 x 10^5
same,Skin Eosinophils frequency,[1]; 5% PFHxS,2.68 ± 0.31%
same,Skin Eosinophils number,[1]; 5% PFHxS,3.49 ± 0.52 x 10^3
same,Skin NK frequency,[1]; 5% PFHxS,0.68 ± 0.04 %
same,Skin NK number,[1]; 5% PFHxS,8.76 ± 0.68 x 10^2
same,Skin Neutrophils frequency,[1]; 5% PFHxS,1.14 ± 0.37 %
same,Skin Neutrophils number,[1]; 5% PFHxS,14.10 ± 4.21 x 10^2
same,Spleen B-cells frequency,[2],31.48 ± 0.59%
same,Spleen B-cells number,[2],2.50 ± 0.38 x 10^7
same,Spleen CD4+ frequency,[2],24.60 ± 0.70%
same,Spleen CD4+ number,[2],1.95 ± 0.30 x 10^7
same,Spleen CD8+ frequency,[2],15.12 ± 0.73%
same,Spleen CD8+ number,[2],11.70 ± 1.45 x 10^6
same,Spleen CD11b + Ly6C+ frequency,[2],1.11 ± 0.09%
same,Spleen CD11b + Ly6C+ number,[2],9.05 ± 1.59 x 10^5
same,Spleen CD11b + Ly6C- frequency,[2],2.63 ± 0.16 %
same,Spleen CD11b + Ly6C- number,[2],21.00 ± 3.46 x 10^5
same,Spleen CD11b+ frequency,[2],3.90 ± 0.21%
same,Spleen CD11b+ number,[2],3.13 ± 0.51 x 10^6
